According to publication PMC10449972 (Clinical Pharmacokinetics, 2023):

Assays:
hepatic HSD-1 [1] = conditions: lowest daily dose of 1 mg ABT-384, last day of dosing; cited from earlier work
HSD-1 [2] = target: T1, HSD-1 (Homo sapiens, UniProt P28845); test: TMDD model component: binding of SPI-62 to its pharmacological target HSD-1; assay type: in vivo, human (healthy adults)
In short: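 Target-binding component of the simultaneous population PK/PD fit. Drug in the central compartment binds HSD-1 with a second-order association constant (Kon) to form a complex. The complex dissociates with a first-order constant (Koff). Rtotal is the total HSD-1 amount. Data were pooled plasma concentrations from single- and multiple-dose trials plus urinary HSD-1 activity from multiple-dose cohorts. Kd was derived as Koff/Kon, and IIV was exponential.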

hepatic HSD-1 [3] = target: T2, hepatic HSD-1 (Homo sapiens, UniProt P28845); test: Hepatic HSD-1 activity, urinary ratio; assay type: in vivo, human (healthy adults); conditions: regimens as low as 0.2 mg once daily, lowest dose tested
T2 sequence (P28845 whole entry): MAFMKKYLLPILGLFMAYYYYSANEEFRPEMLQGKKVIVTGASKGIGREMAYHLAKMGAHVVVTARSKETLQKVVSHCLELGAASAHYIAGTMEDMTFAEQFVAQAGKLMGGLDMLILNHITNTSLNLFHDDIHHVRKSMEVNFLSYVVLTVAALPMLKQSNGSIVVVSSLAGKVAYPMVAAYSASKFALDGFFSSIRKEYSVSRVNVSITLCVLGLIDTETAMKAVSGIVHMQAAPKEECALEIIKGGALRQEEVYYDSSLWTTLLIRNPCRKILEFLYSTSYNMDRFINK
In short: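 Healthy adults in low-dose multiple-dose cohorts were given oral test compound: 3 mg loading then 0.2 mg once daily (days 2–14); 0.4 mg once daily (days 1–14); or 0.7 or 2 mg single dose, 6-day washout, then once daily (days 7–20). First-morning urine was collected predose and on scheduled days, and steroids were measured by LC-MS/MS. Activity ratio was fitted against time-matched model-predicted plasma concentration using a sigmoid inhibitory Imax model.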

[4] = single dose of 0.7 mg SPI-62, plasma; cited from earlier work
HSD-1 [5] = target: T1, HSD-1; conditions: earlier TMDD model; cited from earlier work
hepatic HSD-1 [6] = target: T2, hepatic HSD-1; conditions: cited from earlier work
human HSD-1 = conditions: measured in vitro; cited from earlier work
HSD-2 = conditions: cited from earlier work

T1 sequence (P28845 whole entry): as above

Structure (SMILES) | Hepatic HSD-1 inhibition (hepatic HSD-1 [1]) | Kd (HSD-1 [2]) | Kd, ratio of Koff and Kon (HSD-1 [2]; calculated from TMDD model estimates) | Target capacity (Rtot) expressed as amount of SPI-62 (HSD-1 [2]; corresponds to 5460 nmol) | Kon, second-order association rate constant (HSD-1 [2]; estimated, final PK/PD model) | Inhibition of hepatic HSD-1 (hepatic HSD-1 [3]) | Average Cmax [4] | Rmax, capacity of the target, estimated using PK data alone (HSD-1 [5]) | Hepatic HSD-1 inhibition on day 6 (hepatic HSD-1 [6]; after single low dose, 6-day wash out, day 6) | HSD-1 inhibition after repeated doses (hepatic HSD-1 [6]; all low dose groups (0.2 mg with 3 mg loading dose, 0.4, 0.7, 2 mg QD)) | Return of urinary HSD-1 ratio to baseline (hepatic HSD-1 [6]; approximately 16 days after the last dose, lowest dose 0.2 mg) | HSD-1 inhibition (urinary HSD-1 ratio) after the first dose (hepatic HSD-1 [6]; first dose of 0.7 mg) | Hepatic HSD-1 inhibition (hepatic HSD-1 [6]; following a single dose of 0.7 mg) | Ki (human HSD-1) | Activity on HSD-2 (HSD-2)
CC(C)(C(=O)NC1C2CC3CC1CC(C(N)=O)(C3)C2)N1CCN(c2ccc(C(F)(F)F)cn2)CC1 (stereo not drawn) [ABT-384] | full hepatic HSD-1 inhibition |  |  |  |  |  |  |  |  |  |  |  |  |  | 
Cn1c(-c2ccc(C(N)=O)cc2F)nnc1C(C)(C)Oc1c(F)cc(Cl)cc1F [SPI-62] |  | 27.2 pM | 27.2 pM | approximately 2.2 mg | 2.34e+06 M⁻¹ s⁻¹ | almost complete inhibition | 0.02 ng/mL | 6070 nmol | > 30% | full HSD-1 inhibition | incomplete return | substantial HSD-1 inhibition | more than 40% | 5300 pM | minimal activity
